Experimental findings from ChEMBL document CHEMBL1137350, “Discovery of a new class of macrocyclic antagonists to the human motilin receptor” (J Med Chem, 2006) are described below.

The target of test [1] is T1, Motilin receptor (Homo sapiens, UniProt O43193). In words: Displacement of [125I]motilin from human MOTR. The method in brief: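 Competition binding on isolated membranes expressing human motilin receptor, with radioiodinated porcine motilin ([125I]-motilin) as tracer. 11-point concentration curves gave Ki, with a top test concentration of 10 µM. Compounds came from 10 mM DMSO stocks stored at -60 °C.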

For test [2], the target named is T1, Motilin receptor. In words: Activity at human MOTR expressed in CHO cells assessed as inhibition of motilin-induced calcium release upto 10 uM. The test is classed as functional, cell-based. Particulars: filed as antagonist. The method in brief:
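Aequorin luminescence assay on whole CHO cells expressing cloned human motilin receptor, measuring inhibition of motilin-induced Ca2+ release. Agonist activity was also checked at concentrations up to 10 µM. Compounds were TFA salts held as 10 mM DMSO stocks at -60 °C.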

As a reminder, the Ki is a dissociation constant, usually derived from enzyme kinetics or from competition with a known ligand.

Molecules are shown by their SMILES.

T1 sequence (O43193 whole entry): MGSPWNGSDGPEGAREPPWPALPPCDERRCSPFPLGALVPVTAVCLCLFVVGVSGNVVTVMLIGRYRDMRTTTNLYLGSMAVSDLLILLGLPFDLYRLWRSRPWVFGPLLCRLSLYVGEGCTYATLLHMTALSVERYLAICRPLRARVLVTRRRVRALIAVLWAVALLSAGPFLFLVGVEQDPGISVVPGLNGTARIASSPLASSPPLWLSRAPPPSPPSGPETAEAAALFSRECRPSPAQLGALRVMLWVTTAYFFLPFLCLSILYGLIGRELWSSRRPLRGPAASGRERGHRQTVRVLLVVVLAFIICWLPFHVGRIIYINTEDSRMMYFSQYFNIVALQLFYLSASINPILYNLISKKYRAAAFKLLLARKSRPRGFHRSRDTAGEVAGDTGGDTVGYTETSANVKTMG

`CC(C)[C@H]1NC(=O)[C@@H](Cc2ccc(O)cc2)NCCOc2ccccc2/C=C/CNC(=O)[C@H](CO)NC1=O` came in with a Ki in test [1] of 650 nM. Besides, the Activity entry in test [2] is “Antagonist”.
With `CCC[C@@H]1NC(=O)[C@@H](C(C)C)NC(=O)[C@@H](Cc2ccc(O)cc2)NCCOc2ccccc2CCNC1=O`, the Ki in test [1] was 982 nM. In addition, in test [2], the Activity result is “Antagonist”.
`CCC[C@@H]1NC(=O)[C@@H](C(C)C)NC(=O)[C@@H](Cc2ccc(O)cc2)NCCCCCCCCNC1=O` displayed a Ki in test [1] of 1200 nM. Also, in test [2], the Activity entry was “Antagonist”.
The like results for `CCC[C@@H]1NC(=O)[C@@H](C(C)C)NC(=O)[C@@H](Cc2ccc(O)cc2)NCCc2ccccc2CCCNC1=O` were, in that order, more than 10000 nM and “Antagonist”.
In the case of `CCC[C@@H]1NC(=O)[C@@H](C(C)C)OC(=O)[C@@H](Cc2ccc(O)cc2)NCCOc2ccccc2CCCNC1=O`, the affinity in test [1] corresponds to a Ki of 192 nM. For the same compound, in test [2], the Activity entry was “Antagonist”.
The like results for `CCC[C@@H]1NC(=O)[C@@H](C(C)C)NC(=O)[C@@H](CCc2ccccc2)NCCOc2ccccc2CCCNC1=O` were, in that order, 1490 nM and “Antagonist”.
The like results for `CCC[C@H]1NC(=O)[C@@H](C(C)C)NC(=O)[C@@H](Cc2ccc(O)cc2)NCCOc2ccccc2/C=C/CNC1=O` were, in that order, 335 nM and “Antagonist”.
For `CCC[C@@H]1NC(=O)[C@@H](C(C)C)NC(=O)[C@@H](Cc2ccccc2)NCCOc2ccccc2CCCNC1=O`, in test [1], the affinity corresponds to a Ki of 57 nM. Besides, in test [2], the Activity result is “Antagonist”.
Consider `CCC[C@@H]1NC(=O)[C@@H](C(C)C)NC(=O)[C@@H](Cc2cccc3ccccc23)NCCOc2ccccc2CCCNC1=O`, for which, in test [1], the affinity, expressed as Ki, was 8.3 nM. For the same compound, the Activity entry in test [2] is “Antagonist”.
On to `CCC[C@@H]1NC(=O)[C@@H](C(C)C)NC(=O)[C@@H](CC2CCCCC2)NCCOc2ccccc2CCCNC1=O`, for which the affinity in test [1] corresponds to a Ki of 3250 nM. The Activity entry in test [2] was “Antagonist”.
The like results for `CCC[C@@H]1NC(=O)[C@@H](C(C)C)N(C)C(=O)[C@@H](Cc2ccc(O)cc2)NCCOc2ccccc2CCCNC1=O` were, in that order, more than 10000 nM and “Antagonist”.
Consider `CCC[C@@H]1NC(=O)[C@@H](C(C)C)NC(=O)[C@@H](Cc2ccc(O)cc2)NCCCCc2ccccc2CCNC1=O`, for which the affinity in test [1], expressed as Ki, was 6060 nM. The Activity result in test [2] is “Antagonist”.
In test [1], `CCC[C@@H]1NC(=O)[C@@H](C(C)C)NC[C@@H](Cc2ccc(O)cc2)NCCOc2ccccc2CCCNC1=O` displayed a Ki of 3240 nM. Besides, the Activity result in test [2] is “Antagonist”.
The like results for `CCC[C@@H]1NC(=O)[C@@H](C(C)C)NC(=O)[C@@H](Cc2ccc(O)cc2)NCCCc2ccccc2CCNC1=O` were, in that order, more than 10000 nM and “Antagonist”.
The like results for `CCC[C@@H]1NC(=O)[C@@H](CO)NC(=O)[C@@H](Cc2ccc(O)cc2)NCCOc2ccccc2/C=C/CNC1=O` were, in that order, more than 10000 nM and “Antagonist”.
For `CC(C)[C@H]1NC(=O)[C@@H](Cc2ccc(O)cc2)NCCOc2ccccc2/C=C/CNC(=O)[C@H](Cc2ccccc2)NC1=O`, in test [1], the Ki was found to be 185 nM. Also, the Activity entry in test [2] is “Antagonist”.
The like results for `CCC[C@@H]1NC(=O)[C@@H](C(C)C)NC(=O)[C@@H](Cc2c[nH]c3ccccc23)NCCOc2ccccc2CCCNC1=O` were, in that order, 255 nM and “Antagonist”.
Consider `CC(C)C[C@@H]1NC(=O)[C@@H](C(C)C)NC(=O)[C@@H](Cc2ccc(O)cc2)NCCOc2ccccc2/C=C/CNC1=O`, for which the affinity in test [1], expressed as Ki, was 62 nM. In addition, the Activity result in test [2] is “Antagonist”.
`CCC[C@@H]1NC(=O)[C@@H](C(C)C)NC(=O)[C@@H](Cc2ccc(O)cc2)NCCc2ccccc2CCCCNC1=O`: the Ki in test [1] was 6060 nM. Also, the Activity result in test [2] is “Antagonist”.
With `CCC[C@@H]1NC(=O)[C@@H](C(C)C)NC(=O)[C@@H](Cc2ccc(O)cc2)N(C(C)=O)CCOc2ccccc2CCCNC1=O`, the Ki in test [1] is 6390 nM. The Activity result in test [2] is “Antagonist”.
The like results for `CCC[C@@H]1NC(=O)[C@@H](C(C)C)NC(=O)[C@@H](Cc2ccc(O)cc2)NCCCc2ccccc2CCCNC1=O` were, in that order, more than 10000 nM and “Antagonist”.
The like results for `CCC[C@@H]1NC(=O)[C@@H](C(C)C)NC(=O)[C@@H](C)NCCOc2ccccc2/C=C/CNC1=O` were, in that order, more than 10000 nM and “Antagonist”.
The like results for `CCC[C@@H]1NC(=O)[C@@H](C(C)C)NNC(=O)[C@@H](Cc2ccc(O)cc2)NCCOc2ccccc2CCCNC1=O` were, in that order, 2370 nM and “Antagonist”.
For the compound `CCC[C@@H]1NC(=O)[C@@H](C(C)C)NC(=O)[C@@H](Cc2ccc(O)cc2)NCCCc2ccccc2/C=C/CNC1=O`, the Ki in test [1] is more than 10000 nM. The Activity result in test [2] was “Antagonist”.
`CC(C)[C@H]1NC(=O)[C@@H](Cc2ccc(O)cc2)NCCOc2ccccc2/C=C/CNC(=O)[C@H](CCCCN)NC1=O` displayed a Ki in test [1] of 664 nM. In addition, the Activity result in test [2] is “Antagonist”.
On to `CCC[C@@H]1NC(=O)[C@@H](C(C)C)NC(=O)[C@@H](Cc2ccc(O)cc2)NCCCc2ccccc2/C=C\CCNC1=O`, for which the affinity in test [1], expressed as Ki, was 7290 nM. Also, the Activity result in test [2] was “Antagonist”.
With `CCC[C@@H]1NC(=O)[C@@H](C(C)C)NC(=O)[C@@H](c2ccccc2)NCCOc2ccccc2CCCNC1=O`, the Ki in test [1] was more than 10000 nM. In addition, the Activity entry in test [2] was “Antagonist”.
As for `CCC[C@@H]1NC(=O)[C@@H](C(C)C)NC(=O)[C@@H](Cc2ccc(O)cc2)N(C)CCOc2ccccc2CCCNC1=O`, the Ki in test [1] amounted to 2780 nM. In addition, the Activity result in test [2] was “Antagonist”.
`CC(C)[C@H]1NC(=O)[C@@H](Cc2ccc(O)cc2)NCCOc2ccccc2/C=C/CNC(=O)[C@H](C)NC1=O`: the Ki in test [1] was 1390 nM. Also, the Activity entry in test [2] is “Antagonist”.
The like results for `CCC[C@@H]1NC(=O)[C@@H](Cc2ccccc2)NC(=O)[C@@H](Cc2ccc(O)cc2)NCCOc2ccccc2/C=C/CNC1=O` were, in that order, 1520 nM and “Antagonist”.
`CCC[C@@H]1OC(=O)[C@@H](C(C)C)NC(=O)[C@@H](Cc2ccc(O)cc2)NCCOc2ccccc2CCCNC1=O` came in with a Ki in test [1] of 1880 nM. Also, the Activity entry in test [2] is “Antagonist”.
The like results for `CC(C)[C@H]1NC(=O)[C@@H](Cc2ccc(O)cc2)NCCOc2ccccc2/C=C/CNC(=O)[C@H](CC(=O)O)NC1=O` were, in that order, 2550 nM and “Antagonist”.
The like results for `CCC[C@@H]1NC(=O)[C@@H](C(C)C)NC(=O)[C@@H](Cc2ccccc2)NCCOc2ccccc2/C=C/CNC1=O` were, in that order, 78 nM and “Antagonist”.
Consider `CCC[C@@H]1NC(=O)[C@H](C(C)C)NC(=O)[C@@H](Cc2ccc(O)cc2)NCCOc2ccccc2/C=C/CNC1=O`, for which the Ki in test [1] is more than 10000 nM. Also, in test [2], the Activity entry is “Antagonist”.
As for `CCC[C@@H]1NC(=O)[C@@H](C(C)C)NC(=O)[C@@H](CCCCN)NCCOc2ccccc2/C=C/CNC1=O`, the Ki in test [1] was more than 10000 nM. In addition, in test [2], the Activity result was “Antagonist”.
The like results for `CCC[C@@H]1NC(=O)[C@@H](C(C)C)NC(=O)[C@@H](Cc2ccc3ccccc3c2)NCCOc2ccccc2CCCNC1=O` were, in that order, 79 nM and “Antagonist”.
Consider `CCC[C@H](NC(=O)[C@H](NC(=O)[C@H](N)Cc1ccc(O)cc1)C(C)C)C(N)=O`, for which the Ki in test [1] was more than 10000 nM. Moreover, in test [2], the Activity entry is “Antagonist”.
Take `CCC[C@@H]1NC(=O)[C@@H](C(C)C)NC(=O)[C@@H](Cc2ccc(O)cc2)NCc2ccccc2CCCCNC1=O`: in test [1], the Ki was more than 10000 nM. Moreover, the Activity entry in test [2] is “Antagonist”.
Regarding `CCC[C@@H]1NC(=O)[C@@H](C(C)C)NC(=O)[C@@H](Cc2ccc(O)cc2)NC/C=C/CCNC1=O`, affinity in test [1] was put at a Ki of 701 nM. For the same compound, in test [2], the Activity result is “Antagonist”.
The like results for `CCC[C@@H]1NC(=O)[C@@H](C(C)C)NC(=O)[C@@H](CCC(=O)O)NCCOc2ccccc2/C=C/CNC1=O` were, in that order, more than 10000 nM and “Antagonist”.
The like results for `CCC[C@H](NC(=O)[C@H](NC(=O)[C@@H](Cc1ccc(O)cc1)NCCOc1ccccc1/C=C/CNC(C)=O)C(C)C)C(N)=O` were, in that order, more than 10000 nM and “Antagonist”.
In test [1], `CC[C@H](C)[C@H](NC(=O)[C@@H]1CCCN1C(=O)[C@@H](NC(=O)[C@@H](N)Cc1ccccc1)C(C)C)C(=O)N[C@@H](Cc1ccccc1)C(=O)N[C@H](C(=O)N[C@@H](Cc1ccc(O)cc1)C(=O)NCC(=O)N[C@@H](CCC(=O)O)C(=O)N[C@@H](CC(C)C)C(=O)N[C@@H](CCC(N)=O)C(=O)N[C@@H](CCCNC(=N)N)C(=O)N[C@@H](CCSC)C(=O)N[C@@H](CCC(N)=O)C(=O)N[C@@H](CCC(=O)O)C(=O)N[C@@H](CCCCN)C(=O)N[C@@H](CCC(=O)O)C(=O)N[C@@H](CCCNC(=N)N)C(=O)N[C@@H](CC(N)=O)C(=O)N[C@@H](CCCCN)C(=O)NCC(=O)N[C@@H](CCC(N)=O)C(=O)O)[C@@H](C)O` [MOTILIN] returned a Ki of 0.36 nM.
In test [1], `CCC[C@@H]1NC(=O)[C@@H](C(C)C)NC(=O)[C@@H](C(C)C)NCCOc2ccccc2/C=C/CNC1=O` displayed an inhibitory constant (Ki) of 3570 nM. In addition, the Activity result in test [2] was “Antagonist”.
Consider `CCC[C@@H]1NC(=O)[C@@H](C)NC(=O)[C@@H](Cc2ccc(O)cc2)NCCOc2ccccc2/C=C/CNC1=O`, for which the Ki in test [1] worked out at 196 nM. The Activity entry in test [2] is “Antagonist”.
The like results for `CCC[C@@H]1NC(=O)[C@@H](C(C)C)NC(=O)[C@@H](Cc2ccc(O)cc2)NCCOc2ccccc2CCCNC1=O` were, in that order, 55 nM and “Antagonist”.
The like results for `CCC[C@@H]1NC(=O)[C@@H](C(C)C)NC(=O)[C@@H](Cc2csc3ccccc23)NCCOc2ccccc2CCCNC1=O` were, in that order, 11 nM and “Antagonist”.
Compound `CCC[C@@H]1NC(=O)[C@@H](C(C)C)NC(=O)[C@@H](Cc2ccc(O)cc2)NCCc2ccccc2/C=C/CNC1=O` gave a Ki in test [1] of 9730 nM. Moreover, in test [2], the Activity result is “Antagonist”.
